From ChEMBL document CHEMBL4033782, “Structural Modification of Natural Product Tanshinone I Leading to Discovery of Novel Nitrogen-Enriched Derivatives with Enhanced Anticancer Profile and Improved Drug-like Properties” (J Med Chem, 2018)
In brackets after ≈: the same amount, converted by molar mass. Activity calls are given as the source filed them. The rule behind the calls is not given here.

How the values were obtained:
Liver [1] = test: Intrinsic clearance in mouse liver microsomes assessed per mg protein up to 60 mins by LC-MS/MS analysis; type: ADME, microsome; conditions: 1 h
How it was run: (§1)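 Compound at 0.1 μM final (0.01% DMSO, 0.005% BSA) incubated at 37 °C with human, rat or mouse liver microsomes (0.33 mg/mL protein) in 0.1 M Tris/HCl pH 7.4, with 5 mM MgCl2 and 1 mM NADPH. Samples taken at 0, 7, 17, 30 and 60 min, quenched by methanol precipitation, centrifuged, and parent measured by LC-MS/MS. T1/2 and Clint derived.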

[2] = Antiproliferative activity against human KB/VCR cells after 72 hrs by sulforhodamine B assay; type: functional, cell-based
How it was run: (§2)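 Cells grown in ATCC-specified medium with 10% heat-inactivated FBS, penicillin/streptomycin and 10 mM Hepes, at 37 °C under 5% CO2. Seeded, cultured overnight, then exposed to gradient concentrations for 72 h. Growth read by SRB staining; inhibition % = [1−(A450 treated/A450 control)]×100. IC50 obtained by the Logit method from independent experiments.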

Liver [3] = test: Intrinsic clearance in rat liver microsomes assessed per mg protein up to 60 mins by LC-MS/MS analysis; type: ADME, microsome; conditions: 1 h
How it was run: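 Liver microsomes (0.33 mg/mL protein) in 0.1 M Tris/HCl pH 7.4 with 5 mM MgCl2, 1 mM NADPH, compound at 0.1 μM final (0.01% DMSO, 0.005% BSA), 37 °C; samples at 0, 7, 17, 30, 60 min quenched in methanol, centrifuged, LC-MS/MS; T1/2 and Clint per g protein derived.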

Liver [4] = test: Intrinsic clearance in human liver microsomes assessed as per mg protein up to 60 mins by LC-MS/MS analysis; type: ADME, microsome; conditions: 1 h; how it was run: as §1
[5] = Half life in human liver microsomes at 0.1 uM up to 60 mins by LC-MS/MS analysis; type: ADME, microsome; how it was run: as §1
[6] = Half life in rat liver microsomes at 0.1 uM up to 60 mins by LC-MS/MS analysis; type: ADME, microsome; how it was run: as §1
KB = test: Antiproliferative activity against human KB cells after 72 hrs by sulforhodamine B assay; type: functional, cell-based; how it was run: as §2
[7] = Half life in mouse liver microsomes at 0.1 uM up to 60 mins by LC-MS/MS analysis; type: ADME, microsome; conditions: liver microsomes; how it was run: as §1
[8] = Aqueous solubility of the compound in pH 7.5 Tris buffer after 24 hrs by HPLC method; type: physicochemical
HCT-116 [9] = test: Induction of apoptosis in human HCT116 cells after 48 hrs by Annexin V-FITC/propidium iodide staining-based FACS analysis; type: functional, cell-based
HCT-116 [10] = test: Induction of apoptosis in human HCT116 cells assessed as activation of caspase 3/7 after 48 hrs by Western blot analysis; type: functional, cell-based
How it was run: (§3)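 HCT116 cells, with or without a 1 h pretreatment with 20 μM Z-VAD-FMK, exposed for 48 h. Lysed on ice in Hepes/NaCl/Triton X-100 buffer with protease/phosphatase inhibitors and clarified at 12,000×g. Equal protein run by SDS-PAGE, blotted to nitrocellulose, probed overnight at 4 °C for PARP, caspase 3, caspase 7 and β-actin. HRP secondaries, ECL detection.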

HCT-116 [11] = test: Antitumor activity against human HCT116 cells xenografted in BALB/C nude mouse assessed as tumor growth inhibition at 10 mg/kg, iv once daily for 14 days starting on day 14 post tumor implantation measured on day 32; type: functional, organism-based
How it was run: (§4)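 BALB/c nude male mice (18–20 g) implanted subcutaneously in the right axilla with HCT116 cells. Dosing began once tumors exceeded 100 mm³ (day 14). Test agent given 10 mg/kg i.v. or 30 mg/kg i.p. daily for 14 days; 5-FU 15 mg/kg as reference. Vehicle 1% DMSO in sterile saline; 6 mice per treated group, 10 per control. Relative tumor volume and body weight tracked.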

HCT-116 [12] = test: Antitumor activity against human HCT116 cells xenografted in BALB/C nude mouse assessed as tumor growth inhibition at 30 mg/kg, ip once daily for 14 days starting on day 14 post tumor implantation measured on day 32; type: functional, organism-based; how it was run: as §4
HCT-116 [13] = test: Induction of apoptosis in human HCT116 cells pretreated with Z-VAD-FMK pan-caspase inhibitor for 1 hr assessed as cleavage of PARP at 0.5 to 2 uM after 48 hrs by Western blot analysis; type: functional, cell-based; how it was run: as §3
HCT-116 [14] = test: Induction of apoptosis in human HCT116 cells pretreated with Z-VAD-FMK pan-caspase inhibitor for 1 hr assessed as activation of caspase 3/7 at 0.5 to 2 uM after 48 hrs by Western blot analysis; type: functional, cell-based; how it was run: as §3
HCT-116 [15] = test: Induction of apoptosis in human HCT116 cells pretreated with Z-VAD-FMK pan-caspase inhibitor for 1 hr assessed as activation of caspase 3/7 at 1.0 to 4.0 uM after 24 hrs by Caspase-Glo 3/7 assay
HCT-116 [16] = test: Induction of apoptosis in human HCT116 cells assessed as activation of caspase 3/7 at 1.0 to 4.0 uM after 24 hrs by Caspase-Glo 3/7 assay
HCT-116 [17] = test: Induction of apoptosis in human HCT116 cells assessed as cleavage of PARP after 48 hrs by Western blot analysis; type: functional, cell-based; how it was run: as §3

SMILES	IC50 [2] [µM]	IC50 (KB) [µM]	also measured
Cc1cccc2c3c(ccc12)-c1occ(CN(C)C)c1C(=O)C3=O	0.51	1.11	intrinsic clearance (Liver [1]): 51.6 mL/min/g; intrinsic clearance (Liver [3]): 92.7 mL/min/g; intrinsic clearance (Liver [4]): 4.19 mL/min/g; half-life at 0.1 µM [5]: 501 min; half-life at 0.1 µM [6]: 22.7 min; half-life at 0.1 µM [7]: 40.7 min
Cc1cccc2c3c(ccc12)C1=C(C(=O)C3=O)C(Nc2ccc(F)c([N+](=O)[O-])c2)C(C)(C)O1 (stereo not drawn)	> 20	> 20	–
Cc1cc2c(o1)-c1c(c3ccccc3c(=O)n1CCCN1CCOCC1)C(=O)C2=O	1.56	2.3	–
CON(C)Cc1coc2c1C(=O)C(=O)c1c-2ccc2c(C)cccc12	5.71	8.12	–
Cc1cccc2c3c(ccc12)-c1occ(CN2CCN(C)CC2)c1C(=O)C3=O	13.1	5.22	–
Cc1cccc2c3c(ccc12)-c1occ(CO)c1C(=O)C3=O	2.95	3.22	–
Cc1cc2c(o1)-c1nc(OCCO)c3ccccc3c1C(=O)C2=O	> 20	> 20	–
Cc1cccc2c3c(ccc12)-c1occ(CN(CCCl)CCCl)c1C(=O)C3=O	10.9	9.43	–
Cc1cccc2c3c(ccc12)C1=C(C(=O)C3=O)C(O)C(C)(C)O1 (stereo not drawn)	1.24	1.63	solubility at 24 h [8]: 90 µg/mL (≈ 292 µM); intrinsic clearance (Liver [1]): 83.1 mL/min/g; intrinsic clearance (Liver [3]): 104 mL/min/g; intrinsic clearance (Liver [4]): 36.8 mL/min/g; half-life at 0.1 µM [5]: 57.1 min; half-life at 0.1 µM [6]: 20.2 min; half-life at 0.1 µM [7]: 25.3 min
CC[C@]1(O)C[C@H]2CN(CCc3c([nH]c4ccccc34)[C@@](C(=O)OC)(c3cc4c(cc3OC)N(C=O)[C@H]3[C@@](O)(C(=O)OC)[C@H](OC(C)=O)[C@]5(CC)C=CCN6CC[C@]43[C@@H]65)C2)C1 [VINCRISTINE]	0.358	0.00072	–
Cc1cccc2c3c(ccc12)-c1occ(CN2CCC(CO)C2)c1C(=O)C3=O (stereo not drawn)	0.91	1.27	–
Cc1cccc2c3c(ccc12)-c1occ(CN2CCC(N(C)C)CC2)c1C(=O)C3=O	3.82	3.8	–
Cc1cccc2c3c(ccc12)-c1occ(CN(CCO)CCO)c1C(=O)C3=O	1.43	1.64	–
Cc1cc2c(o1)-c1c(c3ccccc3c(=O)n1CCCn1ccnc1)C(=O)C2=O	10.1	17.2	–
COc1ccc(OC)c(NC2C3=C(OC2(C)C)c2ccc4c(C)cccc4c2C(=O)C3=O)c1 (stereo not drawn)	> 20	> 20	–
Cc1cc2c(o1)-c1nc(OCCCCN(C)C)c3ccccc3c1C(=O)C2=O	> 20	> 20	–
CCN(CC)CCCn1c2c(c3ccccc3c1=O)C(=O)C(=O)c1cc(C)oc1-2.Cl	–	–	solubility at 24 h [8]: > 80000 µg/mL
Cc1cccc2c3c(ccc12)-c1occ(CN(C)CCO)c1C(=O)C3=O	1.02	1.5	–
Cc1cccc2c3c(ccc12)-c1occ(CN2CCC(=O)CC2)c1C(=O)C3=O	4.74	9.71	–
Cc1cccc2c3c(ccc12)-c1occ(CN2CCCC2)c1C(=O)C3=O	1.79	1.59	–

SMILES	IC50 [2] [µM]	IC50 (KB) [µM]	also measured
COC1C2=C(OC1(C)C)c1ccc3c(C)cccc3c1C(=O)C2=O (stereo not drawn)	2.02	2.19	–
Cc1cc2c(o1)-c1c(c3ccccc3c(=O)n1CCO)C(=O)C2=O	> 20	> 20	–
Cc1cc2c(o1)-c1c(c3ccccc3c(=O)n1CCCN1CCCC1)C(=O)C2=O	2.64	3.4	–
Cc1cc2c(o1)-c1c(c3ccccc3c(=O)n1CCCCN(C)C)C(=O)C2=O	2.47	4.05	–
Cc1cc2c(o1)-c1c(c3ccccc3c(=O)n1CCCN1CCC(N3CCOCC3)CC1)C(=O)C2=O	1.72	0.34	–
Cc1cccc2c3c(ccc12)-c1occ(CN2CCOCC2)c1C(=O)C3=O	> 20	> 20	–
Cc1cc2c(o1)-c1c(c3ccccc3c(=O)n1CCCCCN(C)C)C(=O)C2=O	5.17	13.8	–
Cc1cccc2c3c(ccc12)-c1occ(CN(C)C)c1C(=O)C3=O.Cl	–	–	solubility at 24 h [8]: 8030 µg/mL
Cc1cc2c(o1)-c1c(c3ccccc3c(=O)n1CCCN(C)C)C(=O)C2=O	0.92	0.71	–
Cc1cc2c(o1)-c1nc(OCCOCCN(C)C)c3ccccc3c1C(=O)C2=O	1.65	3.78	–
Cc1cccc2c3c(ccc12)C1=C(CC(C)(C)O1)C(=O)C3=O	2.37	2.62	–
Cc1cc2c(o1)-c1c(c3ccccc3c(=O)n1CCCN1CCCCC1)C(=O)C2=O	1.53	1.12	–
Cc1cccc2c3c(ccc12)-c1occ(CN2CCN(CCO)CC2)c1C(=O)C3=O	4.41	2.68	–
Cc1cccc2c3c(ccc12)-c1occ(CN2CC[C@H](N(C)C)C2)c1C(=O)C3=O	1.7	2.61	–
CCN(CC)CCCn1c2c(c3ccccc3c1=O)C(=O)C(=O)c1cc(C)oc1-2	–	–	Activity (HCT-116 [9]): Dose-dependent effect; Activity (HCT-116 [10]): Dose-dependent effect; TGI (HCT-116 [11]): Active; TGI (HCT-116 [12]): Active; Activity (HCT-116 [13]): inactive; Activity (HCT-116 [14]): inactive; Activity (HCT-116 [15]): inactive; Activity (HCT-116 [16]): Active; Activity (HCT-116 [17]): Dose-dependent effect
Cc1cc2c(o1)-c1nc(OCCCCCN(C)C)c3ccccc3c1C(=O)C2=O	1.99	15.3	–
Cc1cccc2c3c(ccc12)-c1occ(CN2CCC(O)CC2)c1C(=O)C3=O	1.11	1.54	–
Cc1cc2c(o1)-c1c(c3ccccc3c(=O)n1CCCN1CCC(CCO)CC1)C(=O)C2=O	1.49	0.87	–
Cc1cccc2c3c(ccc12)-c1occ(CN2CCO[C@H](CO)C2)c1C(=O)C3=O	2.41	4.97	–
Cc1cc2c(o1)-c1c(c3ccccc3c(=O)n1CCCN1CCN(C)CC1)C(=O)C2=O	3.52	10.4	–
